Where two headings read alike, the source gives them in different places.
Legend:
[1] = Tolerability, body weight and blood parameters, oral study; type: in vivo, mice
In short: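 In the oral study, infected BALB/c mice (n = 10 per group) were gavaged daily for 30 days with test compound in water, albendazole in 0.5% carboxymethyl cellulose, or water alone. Mice were monitored for morbidity signs and behaviour. Two weeks after treatment, plasma was collected, and body, liver, kidney and thymus weights were recorded.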

E. granulosus ss cysts [2] = assay: Transmission electron microscopy of cysts from treated mice; type: in vivo, Echinococcus granulosus sensu stricto
In short: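 Cysts came from infected BALB/c mice given test compound at 57 mg/kg, either i.p. once daily for 3 days or by gavage daily for 30 days, and from albendazole-treated (50 mg/kg p.o.) and untreated mice. Cyst ultrastructure was examined by transmission electron microscopy, covering the laminated layer, tegument, germinal layer and microtriches.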

E. granulosus ss cysts [3] = assay: In vivo efficacy, oral administration, secondarily infected mice; design: species or system Echinococcus granulosus sensu stricto
In short: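 Microcyst-infected female BALB/c mice (3 months post-infection), 10 per group, were gavaged once daily for 30 days with 0.2 ml. Test compound 57 mg/kg was given in deionised water, albendazole 50 mg/kg in 0.5% carboxymethyl cellulose, and controls received deionised water. Necropsy 2 weeks post-treatment. Cysts were weighed and scored alive or dead by morphological type. One-way ANOVA or Kruskal-Wallis test.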

[4] = system: E. granulosus ss protoscoleces (PSCs); assay: E. granulosus ss PSC killing assay; type: cell-based, Echinococcus granulosus sensu stricto; details: Echinococcus granulosus, 24 h, read-out: LC50 (protoscolicidal activity)
In short: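 Protoscoleces were aspirated from cysts in naturally infected sheep livers and cultured by a prior method. Wells held 200 PSCs; test compound from a 10× aqueous stock, final 34–114 μM; medium-only control. Incubation was 24 h at 37 °C, 5% CO2. Viability: 0.1% methylene blue for 5 min, with blue PSCs scored dead under an inverted microscope. Triplicate; LC50 by nonlinear regression.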

cystic echinococcosis = details: clinical study ref 5; cited from earlier work
E. granulosus ss cysts [5] = assay: Microinjection treatment of cysts; type: in vivo, Echinococcus granulosus sensu stricto
CYP2C9 = CYP2C9 (Homo sapiens, UniProt P11712); assay: CYP450 inhibition assay, human liver microsomes; type: in vitro ADME
Sequence of CYP2C9 (P11712 whole entry): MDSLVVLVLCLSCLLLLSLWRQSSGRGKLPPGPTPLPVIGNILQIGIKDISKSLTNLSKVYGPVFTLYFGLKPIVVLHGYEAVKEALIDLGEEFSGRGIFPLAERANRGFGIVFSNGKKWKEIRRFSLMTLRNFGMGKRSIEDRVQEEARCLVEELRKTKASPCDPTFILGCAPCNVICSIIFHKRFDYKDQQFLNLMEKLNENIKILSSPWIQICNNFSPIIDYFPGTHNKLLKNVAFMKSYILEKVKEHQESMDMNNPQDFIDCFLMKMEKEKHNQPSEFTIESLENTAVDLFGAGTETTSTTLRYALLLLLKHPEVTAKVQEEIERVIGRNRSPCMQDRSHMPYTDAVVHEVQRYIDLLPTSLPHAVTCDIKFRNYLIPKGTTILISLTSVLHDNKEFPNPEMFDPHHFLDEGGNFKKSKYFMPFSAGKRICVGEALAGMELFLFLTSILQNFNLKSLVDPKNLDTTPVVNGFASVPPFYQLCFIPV

E. granulosus ss cysts [6] = assay: In vivo efficacy, intraperitoneal administration, secondarily infected mice; design: species or system Echinococcus granulosus sensu stricto
In short: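 Female BALB/c mice, 6–8 weeks, were infected intraperitoneally with microcysts and randomised at 3 months. Test compound in saline at 14, 28 or 57 mg/kg (n = 10 each), 1.0 ml i.p. once daily for 3 days; saline controls n = 12. Necropsy 2 weeks post-treatment. Cysts were weighed, and viability was scored by morphology: type 1 alive, types 2–3 dead. Kruskal-Wallis test.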

CYP1A2 = molecular target: T1, CYP1A2 (Homo sapiens, UniProt P05177); assay: CYP450 inhibition assay, human liver microsomes; type: in vitro ADME
T1 sequence (P05177 1-516): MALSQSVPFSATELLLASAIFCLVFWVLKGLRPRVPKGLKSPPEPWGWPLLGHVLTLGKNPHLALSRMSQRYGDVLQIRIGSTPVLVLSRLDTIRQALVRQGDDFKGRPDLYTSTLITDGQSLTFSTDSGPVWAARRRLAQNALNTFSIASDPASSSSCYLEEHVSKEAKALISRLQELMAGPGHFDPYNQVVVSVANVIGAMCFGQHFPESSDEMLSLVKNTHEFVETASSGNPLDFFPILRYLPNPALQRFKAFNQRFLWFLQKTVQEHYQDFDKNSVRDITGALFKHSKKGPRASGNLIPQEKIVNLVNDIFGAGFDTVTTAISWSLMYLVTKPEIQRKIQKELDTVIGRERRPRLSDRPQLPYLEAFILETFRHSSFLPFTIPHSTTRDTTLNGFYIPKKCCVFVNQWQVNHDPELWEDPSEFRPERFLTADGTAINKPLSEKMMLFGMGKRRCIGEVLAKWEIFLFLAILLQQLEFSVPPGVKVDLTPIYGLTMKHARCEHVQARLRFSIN

[7] = dogs, oral 24 mg/kg/day for 30 days ref 20; cited from earlier work
[8] = dog, 28 days oral treatment ref 16; cited from earlier work
[9] = molecular target: T2, E. granulosus ss topoisomerase I (Egtopo I) (Echinococcus granulosus, UniProt W6UT38); assay: Egtopo I-mediated DNA relaxation assay; type: biochemical, Echinococcus granulosus sensu stricto; details: read-out: IC50 Egtopo I activity; relaxation of supercoiled pBR322, 30 min 37 °C
T2 sequence (W6UT38 1-621): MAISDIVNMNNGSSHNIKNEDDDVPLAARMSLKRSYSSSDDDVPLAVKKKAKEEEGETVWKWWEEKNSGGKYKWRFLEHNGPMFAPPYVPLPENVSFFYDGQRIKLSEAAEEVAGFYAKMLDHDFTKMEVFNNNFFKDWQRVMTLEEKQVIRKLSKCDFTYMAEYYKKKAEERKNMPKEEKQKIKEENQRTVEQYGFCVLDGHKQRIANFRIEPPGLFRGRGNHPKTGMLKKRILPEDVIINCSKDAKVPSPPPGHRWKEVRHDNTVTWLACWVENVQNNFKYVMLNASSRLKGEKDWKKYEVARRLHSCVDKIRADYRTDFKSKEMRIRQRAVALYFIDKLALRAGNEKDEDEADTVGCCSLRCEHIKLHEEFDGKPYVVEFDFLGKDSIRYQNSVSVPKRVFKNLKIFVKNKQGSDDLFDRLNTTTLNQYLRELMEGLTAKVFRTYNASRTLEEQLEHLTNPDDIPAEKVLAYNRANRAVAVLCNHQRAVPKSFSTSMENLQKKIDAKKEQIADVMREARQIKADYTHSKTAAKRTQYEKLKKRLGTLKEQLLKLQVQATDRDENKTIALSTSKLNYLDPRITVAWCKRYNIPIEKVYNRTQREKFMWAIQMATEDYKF
In short: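 Kit-based relaxation assay with pBR322 (200 ng), Egtopo I (300 ng) and 0.1% BSA. Test compound at final 50, 100, 150, 200, 300, 400, 500 and 600 μM in assay buffer, 30 min at 37 °C. Stopped with 10% SDS plus loading buffer, run on 1% agarose and stained with ethidium bromide (5 μg/ml). IC50 from a nonlinear regression fit, n = 3.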

E. granulosus ss PSCs [10] = assay: DNA fragmentation assay in PSCs; type: cell-based; details: 50 μM, 24 h
[11] = 28 days oral treatment NOAEL in the dog; details: in vivo, 5 mg/kg/day
CYP2D6 = CYP2D6 (Homo sapiens, UniProt P10635); assay: CYP450 inhibition assay, human liver microsomes; type: in vitro ADME
Sequence of CYP2D6 (P10635 whole entry): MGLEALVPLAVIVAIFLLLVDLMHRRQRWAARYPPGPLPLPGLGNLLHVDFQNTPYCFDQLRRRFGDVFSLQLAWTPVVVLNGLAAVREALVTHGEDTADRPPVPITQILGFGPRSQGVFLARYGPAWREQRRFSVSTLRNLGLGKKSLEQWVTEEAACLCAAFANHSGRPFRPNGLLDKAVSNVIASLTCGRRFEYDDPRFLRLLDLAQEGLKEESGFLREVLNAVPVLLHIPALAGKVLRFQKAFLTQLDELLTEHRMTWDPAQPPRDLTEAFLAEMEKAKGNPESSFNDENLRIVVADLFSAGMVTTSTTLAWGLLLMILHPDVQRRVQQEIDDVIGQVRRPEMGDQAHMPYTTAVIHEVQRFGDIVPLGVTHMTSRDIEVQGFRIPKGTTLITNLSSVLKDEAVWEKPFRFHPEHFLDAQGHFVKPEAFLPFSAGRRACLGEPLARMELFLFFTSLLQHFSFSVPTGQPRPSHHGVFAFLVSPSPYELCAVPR

[12] = system: Salmonella typhimurium strains; details: cited from earlier work
[13] = 28 days oral treatment NOAEL in the rat; details: in vivo, 23 mg/kg/day
[14] = In vivo pharmacokinetics and tissue distribution; design: species or system mice; details: for Kp: male, ICR, mouse, intraperitoneal, 57 mg/kg
In short: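 Male ICR mice (20–22 g, 3 per time point) received a single 57 mg/kg i.p. dose. Plasma was precipitated with acetonitrile containing internal standards and centrifuged at 2600 g for 10 min at 4 °C. Liver and lung were homogenised in 4 volumes of 100 mM phosphate buffer, pH 7.4, and processed alike. Samples taken 0.25–48 h were measured by LC-MS/MS and analysed non-compartmentally.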

CYP2C19 = CYP2C19 (Homo sapiens, UniProt P33261); assay: CYP450 inhibition assay, human liver microsomes; type: in vitro ADME
Sequence of CYP2C19 (P33261 whole entry): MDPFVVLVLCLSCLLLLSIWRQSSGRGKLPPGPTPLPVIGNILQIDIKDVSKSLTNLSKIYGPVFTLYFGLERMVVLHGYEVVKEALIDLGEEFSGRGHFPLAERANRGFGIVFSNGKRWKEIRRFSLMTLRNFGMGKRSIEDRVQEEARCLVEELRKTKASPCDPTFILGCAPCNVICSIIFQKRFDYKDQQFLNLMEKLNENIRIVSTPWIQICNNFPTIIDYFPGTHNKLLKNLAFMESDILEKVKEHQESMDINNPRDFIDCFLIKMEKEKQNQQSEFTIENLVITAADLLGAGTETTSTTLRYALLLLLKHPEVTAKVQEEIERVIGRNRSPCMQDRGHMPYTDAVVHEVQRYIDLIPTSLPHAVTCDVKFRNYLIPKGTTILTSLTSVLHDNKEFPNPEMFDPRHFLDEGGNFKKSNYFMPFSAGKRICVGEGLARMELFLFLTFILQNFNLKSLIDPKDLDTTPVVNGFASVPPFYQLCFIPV

CYP3A4 = CYP3A4 (Homo sapiens, UniProt P08684); assay: CYP450 inhibition assay, human liver microsomes; type: in vitro ADME
Sequence of CYP3A4 (P08684 whole entry): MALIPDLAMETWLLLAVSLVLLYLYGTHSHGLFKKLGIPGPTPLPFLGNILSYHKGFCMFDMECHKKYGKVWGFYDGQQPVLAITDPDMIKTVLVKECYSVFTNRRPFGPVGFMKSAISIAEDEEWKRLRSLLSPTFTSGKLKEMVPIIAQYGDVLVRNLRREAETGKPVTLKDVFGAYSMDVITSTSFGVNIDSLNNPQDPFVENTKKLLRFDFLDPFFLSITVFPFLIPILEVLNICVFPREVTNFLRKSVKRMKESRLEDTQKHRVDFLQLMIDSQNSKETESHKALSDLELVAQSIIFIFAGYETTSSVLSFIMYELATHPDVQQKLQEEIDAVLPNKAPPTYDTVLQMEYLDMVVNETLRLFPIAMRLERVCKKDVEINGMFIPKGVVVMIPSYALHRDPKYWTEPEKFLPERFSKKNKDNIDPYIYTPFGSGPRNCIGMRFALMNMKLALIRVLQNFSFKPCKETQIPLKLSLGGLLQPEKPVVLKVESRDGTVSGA

[15] = rat, 28 days oral treatment ref 16; cited from earlier work
caspase-3 = assay: Caspase-3 activity assay in PSCs; type: cell-based, E. granulosus; details: 100 µM 24 h, vs vehicle controls
[16] = Tolerability, organ weights and blood parameters, intraperitoneal study; type: in vivo, mice
In short: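 Microcyst-infected female BALB/c mice were dosed i.p. once daily for 3 days with test compound in saline (14, 28, 57 mg/kg; n = 10) or saline (n = 12). During treatment they were watched for emaciation, hunched back, ruffled coat, appetite and behaviour changes. Two weeks post-treatment, plasma was taken for haematology and biochemistry, and liver, kidneys, thymus and body were weighed.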

bone marrow = details: mice, bone marrow ref 38, 39; cited from earlier work
E. granulosus ss PSCs [17] = assay: TUNEL assay in PSCs; type: cell-based; details: 100 µM, 24 h
[18] = 0 to 48 h, single 57 mg/kg i.p.

SMILES: CCCSc1ccc2nc(NC(=O)OC)[nH]c2c1 [ABZ, albendazole]
- body weight ([1]; ABZ 50 mg/kg p.o. 30 days): minor loss of body weight
- cyst ultrastructure (TEM) (E. granulosus ss cysts [2]; ABZ 50 mg/kg, p.o.): did not exhibit obvious ultrastructural changes
- cyst mortality rate (E. granulosus ss cysts [3]; ABZ 50 mg/kg p.o. q.d. 30 days): 22.2%
- cyst weight reduction (E. granulosus ss cysts [3]; ABZ 50 mg/kg p.o. q.d. 30 days): 48.1%
- LC50 [4]: 79.2 ± 3.9 µM
- CE cases that did not respond favorably to treatment (cystic echinococcosis): approximately 40%

SMILES: COc1ccc2nc3cc(Cl)ccc3c(Nc3cc(CN4CCCC4)c(O)c(CN4CCCC4)c3)c2n1 [PND, pyronaridine]
- cyst counts (E. granulosus ss cysts [5]; 200 μM microinjected, 35 cysts/mouse transferred, 30 days): 6.4 ± 1.2
- parasite wet weight reduction (E. granulosus ss cysts [5]; 200 μM microinjected, 30 days post-treatment, vs saline group): 52.3%
- cysts killed after microinjection (E. granulosus ss cysts [5]; microinjection with PND): more than 90%
- body weight ([1]; PND 57 mg/kg p.o. 30 days): minor loss of body weight
- IC50 (CYP2C9): > 10 µM
- cyst mortality (E. granulosus ss cysts [6]; 57 mg/kg i.p. q.d. 3 days): 100%
- wet cyst weight reduction (E. granulosus ss cysts [6]; 57 mg/kg i.p. q.d. 3 days, vs unmedicated mice): 38.7%
- growth of cysts (E. granulosus ss cysts [6]; 14, 28 and 57 mg/kg i.p. q.d. 3 days): successfully suppressed the growth of cysts
- IC50 (CYP1A2): > 10 µM
- tolerability [7]: well tolerated
- cyst ultrastructure (TEM) (E. granulosus ss cysts [2]; PND 57 mg/kg, both i.p. and p.o.): devastating damage of the cyst tissues
- no observed adverse effect level (NOAEL) [8]: 5 mg/kg/day
- cysts killed (mortality rate) (E. granulosus ss cysts [3]; PND 57 mg/kg p.o. q.d. 30 days): 90.7%
- parasite wet weight reduction (E. granulosus ss cysts [3]; PND 57 mg/kg p.o. q.d. 30 days, vs vehicle control): 42.4%
- IC50 [9]: 209.7 ± 1.1 µM
- DNA ladder on agarose gel (E. granulosus ss PSCs [10]): a clear pattern of DNA fragmentation (DNA ladder) was observed
- NOAEL at 28 days [11]: 2.7 mg/kg/day
- IC50 (CYP2D6): 1.53 µM
- Ames mutagenicity ([12]; strain TA1537 ref 40): evidence of bacterial mutagenicity
- Ames mutagenicity ([12]; strains TA100, TA98, TA1535 and TA1538 ref 40): did not induce mutations
- NOAEL at 28 days [13]: 3.7 mg/kg/day
- LC50 [4]: 49 ± 0.2 µM
- average concentration in the liver [14, 18]: 435.7 µmol/kg
- average concentration in the lungs [14, 18]: 122.5 µmol/kg
- average plasma concentration [14, 18]: 1.5 µM
- Kp ([14]; liver/plasma): 290
- Kp ([14]; lungs/plasma): 81.7
- IC50 (CYP2C19): > 10 µM
- IC50 (CYP3A4): > 10 µM
- no observed adverse effect level (NOAEL) [15]: 23 mg/kg/day
- increase in caspase-3 activity (caspase-3): 20 fold
- behaviour and adverse effects ([16]; 14, 28, 57 mg/kg i.p. q.d. 3 days): without obvious adverse effects
- liver weight ([16]; high-dosage group (57 mg/kg i.p.), vs control): a minor increase in liver weight
- micronucleus frequency (bone marrow): no increase in micronucleus frequency in the bone marrow
- TUNEL staining (DNA fragmentation) (E. granulosus ss PSCs [17]): abundant TdT dUTP nick-end labeling (TUNEL)-positive cells were observed

Source: publication PMC7152711 (EBioMedicine, 2020)
